Reference: publication PMC4289021 (Nature, 2014)
Changes are numbered by the printed parent chain. pKd: −log10 of the molar value.

Assays:
RNF146 WWE domain = details: cited from earlier work
[1] = target: T1, RNF146(RING-WWE) (residues 30–183) (Mus musculus, UniProt Q9CZW6); assay: ITC, iso-ADPr binding to WT RNF146
T1 sequence (Q9CZW6 32-185): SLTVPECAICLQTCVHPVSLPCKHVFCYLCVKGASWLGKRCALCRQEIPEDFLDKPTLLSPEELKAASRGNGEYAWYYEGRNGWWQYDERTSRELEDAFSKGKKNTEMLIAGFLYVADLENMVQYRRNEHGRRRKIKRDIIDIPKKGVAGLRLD

K61A RNF146(RING-WWE) = target: T2, K61A RNF146(RING-WWE) (Mus musculus, UniProt Q9CZW6, K63A); assay: ITC, iso-ADPr binding to K61A RNF146; details: 25 °C, K61A mutant
T2 sequence (Q9CZW6 32-185 K63A): T1 sequence (Q9CZW6 32-185) with K32A
Procedure, shortened: (§1)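 Calorimetry at 25 °C on untagged mouse RNF146(RING-WWE), wild type or site-directed mutants. Protein and iso-ADPr were exchanged by Superdex 75 SEC into 20 mM HEPES pH 7.5, 150 mM NaCl, 1 mM DTT. Cell held ~15–20 μM protein. Ligand ~500 μM in the same buffer. Both were degassed. Injections of 5 μL every 5 min, 25–40 total. Kd came from a one-site model fit.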

K61D RNF146(RING-WWE) = target: T3, K61D RNF146(RING-WWE) (Mus musculus, UniProt Q9CZW6, K63D); assay: ITC, iso-ADPr binding to K61D RNF146; details: 25 °C, K61D mutant
T3 sequence (Q9CZW6 32-185 K63D): T1 sequence (Q9CZW6 32-185) with K32D
Procedure, shortened: as §1

[2] = system: full-length RNF146 or RNF146(RING-WWE); assay: E2~Ub/lysine reactivity assay with UbcH5; assay type: biochemical, human
Procedure, shortened: (§2)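 Mouse RNF146(RING-WWE) (residues 30–183), made from a GST-tagged construct with TEV cleavage, or His6-T7-tagged full-length RNF146. UbcH5~Ub was charged by wheat E1 (1.5 μM) with 100 μM E2, 200 μM K0 Ub, 2.5 mM MgCl2 and 2 mM ATP in PBS at 37 °C for 30 min, then SEC-purified. Final: 25 μM E2, 4 or 8 μM E3, ± iso-ADPr. Started with 40 mM L-lysine at 35 °C; sampled 1–15 min; non-reducing SDS-PAGE, Coomassie/Oriole stain.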

RNF146(RING-WWE) K61D = assay: E2~Ub/lysine reactivity assay, K61D mutant; assay type: biochemical, mouse; details: 8 μM E3, 25 μM iso-ADPr
Procedure, shortened: as §2

RNF146 WWE domain alone = details: previously published; cited from earlier work

| Compound | binding to WWE domain (RNF146 WWE domain) | pKd ([1]; ITC, 25 °C, one-site model) | binding to RNF146(RING-WWE) relative to the WWE domain alone ([1]; ratio of Kd 39 nM vs 372 nM) | pKd (K61A RNF146(RING-WWE)) | pKd (K61D RNF146(RING-WWE)) | iso-ADPr concentration up to which the rate of E2~Ub/lysine reactivity increases ([2]; 3 min after lysine addition, 1.2 equiv.) | activation of Ub transfer from UbcH5~Ub to lysine ([2]; ligand added to full-length RNF146 or RING-WWE fragment, not RING-only construct) | activation of E2~Ub/lysine reactivity (RNF146(RING-WWE) K61D) | pKd (RNF146 WWE domain alone) |
| --- | --- | --- | --- | --- | --- | --- | --- | --- | --- |
| Nc1ncnc2c1ncn2[C@@H]1O[C@H](COP(=O)(O)OP(=O)(O)OC[C@H]2OC(O)[C@H](O)[C@@H]2O)[C@@H](O)[C@H]1O (stereo partly drawn) [ADPr, ADP-ribose] | does not bind |  |  |  |  |  |  |  |  |
| Nc1ncnc2c1ncn2[C@@H]1O[C@H](COP(=O)(O)O)[C@@H](O)[C@H]1O[C@@H]1O[C@H](COP(=O)(O)O)[C@@H](O)[C@H]1O [iso-ADPr] |  | 7.41 | ten times tighter | 6.67 | 6.34 | 5 µM | robust activation | not activated | 6.43 |
